Bioassay records as filed in PubChem BioAssay.
Exocytosis inh – blocks lytic granule exocytosis; TALL-104 LAMP-1 surface exposure, flow cytometry; cells stimulated with thapsigargin and PMA; hit rate 0.66% among 360,000; AID 651702; inhibition, % at 10 µM;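 active means inhibition above about 55%, limit read from the data; inconclusive means no clear call, values can overlap the other calls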
EBI2 block – EBI2 (human) antagonism. P32249. EBI2 beta-arrestin recruitment, luminescence, 7a,25-OHC stimulated. inhibition, % at 5 µM. hit rate 0.81% among 360,000. AID 651636; in the data active means inhibition above about 38%;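 further: enzyme fragment complementation signal reports receptor beta-arrestin coupling in cells; 0% = agonist plus DMSO wells and 100% = wells without agonist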
MC4R barr agon – human MC4R agonism via beta-arrestin; hit rate 0.98% among 360,000; P32245; U2OS MC4R beta-arrestin complementation, luminescence; percent of melanotan II response, DMSO zero; activation, % at 8.9 µM;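 active means activation above a per-plate cutoff, the mean activation of sample wells on that plate plus 3 SD, cut at about 8% in these data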
Myeloid diff 2 – compounds promoting myeloid differentiation; ER-HoxA9 myeloid progenitors, lysozyme-GFP differentiation, flow cytometry; calls only at 10 µM; hit rate 1% among 360,000;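 active means normalized GFP-positive differentiation at or above the plate's own cutoff, the solvent-only control mean plus 3 SD; inconclusive means no clear call, values can overlap the other calls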;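 further: cells exposed to compound for four days before flow analysis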
MC4R antag cAMP – antagonists of human melanocortin 4 receptor (MC4R). P32245. MC4R-expressing cells, MTII-stimulated cAMP, LANCE TR-FRET. inhibition, % at 6.5 µM. hit rate 0.48% among 360,000. AID 540295;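 active means inhibition above its plate's cutoff, the mean of tested wells on that plate plus 3 SD, cut at about 29% in these data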;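 further: 0% = Melanotan II alone and 100% = Melanotan II plus saturating MCL0020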
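Material: human MC4R-expressing U2OS cells. Probe or stimulus: Melanotan II challenge. Dosing: 6.5 µM single dose. Times: 30-min compound, 1-h challenge, 1-h detection, room temperature. Technique: TR-FRET with Eu-cAMP and labeled anti-cAMP, 671 nm. Replication: singlicate.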
MC4R barr conf – human MC4R beta-arrestin agonism confirmation. shares compounds with MC4R barr agon. U2OS MC4R beta-arrestin recruitment, luminescence; scaled DMSO 0%, Melanotan II 100%. activation, % at 8.9 µM. hit rate 31% among 2,400. AID 602192;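 active means mean activation across replicates above the hit cutoff set in the earlier primary screen, cut at about 8% in these data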
MOR DOR agonist – counter-screen for MC4R agonists: agonists of mu-delta opioid heterodimer; shares compounds with MC4R barr agon; hit rate 5.8% among 2,400; U2OS PathHunter beta-arrestin, beta-gal luminescence; percent of deltorphin B response, DMSO zero; activation, % at 9.2 µM;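 active means mean activation across replicates exceeds the hit threshold derived in the earlier primary screen, cut at about 18% in these data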;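 further: 100% = deltorphin B at 0.9 µM final and 0% = DMSO alone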
Target sequence (P35372 whole entry, looked up): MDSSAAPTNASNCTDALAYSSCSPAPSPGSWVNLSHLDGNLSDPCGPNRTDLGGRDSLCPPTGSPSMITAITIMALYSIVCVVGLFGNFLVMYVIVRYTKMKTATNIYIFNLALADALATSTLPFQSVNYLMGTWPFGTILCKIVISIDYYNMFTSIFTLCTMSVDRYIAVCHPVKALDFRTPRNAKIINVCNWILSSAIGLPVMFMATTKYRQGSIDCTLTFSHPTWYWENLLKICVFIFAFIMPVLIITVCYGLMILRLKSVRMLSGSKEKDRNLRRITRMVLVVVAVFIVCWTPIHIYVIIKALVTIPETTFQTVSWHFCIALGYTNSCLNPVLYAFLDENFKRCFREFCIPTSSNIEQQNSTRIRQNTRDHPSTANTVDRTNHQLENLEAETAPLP
Target sequence (P41143 whole entry, looked up): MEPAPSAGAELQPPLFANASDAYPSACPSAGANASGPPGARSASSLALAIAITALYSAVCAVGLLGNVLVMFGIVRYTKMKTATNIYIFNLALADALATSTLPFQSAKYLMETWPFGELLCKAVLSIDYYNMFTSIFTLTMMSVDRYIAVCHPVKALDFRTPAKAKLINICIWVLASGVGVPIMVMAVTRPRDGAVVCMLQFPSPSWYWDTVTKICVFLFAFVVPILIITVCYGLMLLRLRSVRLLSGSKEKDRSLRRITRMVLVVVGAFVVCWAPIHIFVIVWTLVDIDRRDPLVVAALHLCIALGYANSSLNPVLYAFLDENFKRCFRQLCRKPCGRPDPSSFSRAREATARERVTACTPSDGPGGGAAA
An asterisk follows results filed as active; i = inactive; ? = inconclusive; / = no result shown; + = active, no number. Rows were chosen to be rich in hits. Some 3.7% of all compounds tested hit in one or more screens of this group.

SMILES | Exocytosis inh | EBI2 block | MC4R barr agon | Myeloid diff 2 | MC4R antag cAMP | MC4R barr conf | MOR DOR agonist
COc1ccc(NC(=O)c2c(Nc3ccccc3)sc(C(=O)c3ccc(F)cc3)c2N)cc1 | -1.3 | 0.5 | 12.1* | i | 1.4 | 13.7* | 8.8
CN(C(=O)COC(=O)c1ccc(Br)c([N+](=O)[O-])c1)c1c(N)n(Cc2ccccc2)c(=O)[nH]c1=O | -9.0 | -12.9 | -4.5 | i | 10.5 | / | /
COc1ccc(C(=O)Nc2cc(Cl)ccc2OC(=O)c2ccc(OC)cc2)cc1 | 1.7 | 3.5 | 14.0* | i | 16.5 | 1.7 | 2.2
CCNc1ccc(Br)cc(C(=O)/C=C/c2ccc(Cl)cc2)c1=O | 33.8 | 6.7 | -4.0 | i | -0.7 | / | /
CC(=O)Nc1ccc(C(=O)CSc2cc(C)c3cccc(C)c3n2)cc1 | 2.4 | 0.4 | 27.8* | i | -3.7 | 2.8 | 4.4
CN(C)c1ccc(-c2ccnc3c2CC(C)(C(=O)NCC2CC2)O3)cc1 (centres undefined) | -5.7 | 2.1 | -1.5 | i | 10.3 | / | /
COc1ccc(NC(=O)COC(=O)CCC2CCCCC2)cc1 | -5.8 | 1.3 | 9.9* | i | 7.2 | -0.4 | 8.4
COc1cc(C=NCc2ccccc2)ccc1O | 3.3 | -6.6 | -0.1 | i | -7.3 | / | /
Cc1cc(C)c2sc(N(CCCN(C)C)C(=O)c3ccc(Br)s3)nc2c1 | 29.1 | 1.6 | 16.4* | i | 1.7 | 21.0* | 14.2
N=C1C(c2nc(-c3ccc(F)cc3)cs2)=C(O)CN1Cc1ccc(Cl)cc1 | 6.8 | -7.1 | 13.8* | i | 10.8 | 4.6 | 6.9
CC(=O)Nc1nnc(SCC(=O)NC2CC2)s1 | 6.5 | 3.2 | -0.8 | i | 0.2 | / | /
Cc1[nH]c(=O)[nH]c(=O)c1Sc1ccccc1[N+](=O)[O-] | 10.8 | 5.7 | -0.8 | i | 8.4 | / | /
CSc1ccc(CCNC(=O)CSc2ccsc2[N+](=O)[O-])cc1 | -1.2 | 16.7 | 11.2* | i | 0.3 | 3.5 | 12.4
COC(=O)c1ccccc1NC(=O)c1cccc(NC(=O)CSCc2ccccc2)c1C | -3.0 | 12.1 | 17.8* | i | -2.9 | 4.8 | 3.9
Cc1ccc(N(C(=O)c2snc(C(N)=O)c2N)C(CC(C)C)C(=O)NC2CCCC2)cc1 (centres undefined) | 47.7 | 7.4 | -0.6 | i | 9.9 | / | /
CCOC(=O)c1ccc(S(=O)(=O)N2CCN(S(=O)(=O)CC)CC2)cc1 | -1.9 | 1.2 | -2.7 | i | 1.4 | / | /
COc1cccc(Nc2nnc(SCN3C(=O)c4ccccc4C3=O)s2)c1 | -9.1 | -0.6 | 14.5* | i | 10.9 | -0.5 | 3.1
COCC(C)n1c(SCC(=O)N2CC(=O)Nc3ccccc32)nc2ccccc2c1=O (centres undefined) | -10.6 | 7.2 | 0.1 | i | 12.1 | / | /
COc1ccc(CCNC2=CC(=O)CCC2)cc1OC | 11.0 | 1.2 | / | i | / | / | /
O=C(CC(=O)Nc1ccc(Cl)cc1Cl)Nc1ccc(Cl)cc1Cl | -11.3 | 0.8 | 11.4* | i | 5.7 | 3.2 | 3.1
COc1cc(/C=N/NC(=O)COc2cccc(F)c2)ccc1OS(=O)(=O)c1ccc(C)cc1 | 7.0 | 24.4 | 0.5 | i | 5.8 | / | /
CC(N)c1csc(NC(=O)c2cc(C(C)(C)C)nn2Cc2ccccc2)n1 (centres undefined) | -12.3 | 1.7 | 1.7 | i | 4.4 | / | /
COc1ccc(NC(=O)Nc2cccc3c2O[C@H](CN(C)S(=O)(=O)c2ccc(OC)cc2)[C@@H](C)CN([C@H](C)CO)C3=O)cc1 | -18.1 | 3.9 | 1.3 | i | 8.7 | / | /
Cc1cc(SCC(=O)c2cccs2)nc2c(C)cccc12 | 0.2 | -7.2 | -0.2 | i | -1.6 | / | /
COc1ccc(-c2nc3c4c(ncn3n2)-c2ccccc2CC42CCCC2)cc1 | 3.2 | 2.7 | -0.8 | i | -1.4 | / | /
SMILES | Exocytosis inh | EBI2 block | MC4R barr agon | Myeloid diff 2 | MC4R antag cAMP | MC4R barr conf | MOR DOR agonist
O=C(Nc1ccccc1Oc1ccccc1)c1cnccn1 | 0.9 | -3.2 | -0.8 | i | -3.4 | / | /
COc1cc2nc(N3CCN(c4cc(C)ccc4C)CC3)nc(N)c2cc1OC | 12.5 | 16.4 | 12.1* | / | 6.8 | 9.8* | 20.7*
CCOc1cccc(N2C(=O)CC(N(CCc3ccc(OC)c(OC)c3)C(=O)CC)C2=O)c1 (centres undefined) | -1.6 | -6.2 | -1.5 | i | 12.9 | / | /
Cc1c(C(=O)NC2CCCc3ccccc32)oc2ccc(S(=O)(=O)N3CCCC3)cc12 (centres undefined) | 2.2 | 18.7 | 14.2* | i | 17.0 | 4.0 | 3.6
CCOC(=O)c1ccc(NC(=O)Cn2cc3c(n2)CCC(C)C3)cc1 (centres undefined) | -3.1 | 5.7 | 13.3* | i | 3.0 | 2.1 | 5.0
CCC(=O)Nc1nnc(SCC(=O)c2ccc3c(c2)Cc2ccccc2-3)s1 | -2.0 | 3.0 | 18.4* | i | 6.7 | 2.6 | 4.3
O=C(Nc1cccc(Cl)c1)c1csc([C@H]2C[C@H](O)[C@@H](CO)O2)n1 | 9.5 | 2.4 | -0.8 | i | -6.7 | / | /
O=C(Nc1cc(Cl)ccc1Cl)c1ccc(OC(=O)c2ccco2)cc1 | -1.6 | 3.5 | 12.6* | i | -1.2 | 4.4 | 6.8
O=C(O)c1cc(O)ccc1NC(=O)C(c1ccccc1)c1ccccc1 | 1.2 | -4.2 | 1.7 | i | 17.3 | / | /
N#CC1CC(c2ccccc2)=NN1c1ccccc1[N+](=O)[O-] (centres undefined) | -1.1 | -14.8 | -3.3 | / | -4.7 | / | /
Cc1ccc(C(=O)Nc2ccc(C(=O)/C=C/c3cccs3)cc2)cc1 | -0.5 | 43.7 | 28.3* | i | 9.2 | 2.1 | 5.8
O=C(COC(=O)/C=C/c1cccs1)Nc1nc(-c2ccccc2)cs1 | 0.2 | -4.1 | 31.7* | i | 17.9 | 4.6 | 6.6
Cc1ccc(NC(=O)C(C)OC(=O)CCC2CCCCC2)cc1 (centres undefined) | 3.0 | -14.0 | 10.5* | i | 7.0 | 3.1 | 5.6
Cc1cccc2c1nc(-c1ccccc1)n1nnnc21 | -1.7 | 15.3 | 13.3* | i | -3.6 | 2.2 | 4.2
CC(C)(C)NC(=O)COC(=O)c1ccccc1OCC(=O)Nc1ccc(Br)cc1 | -2.8 | 11.0 | 0.9 | i | 9.5 | / | /
COc1ccc(-n2nc(C(=O)NCC(=O)Nc3ccccn3)c3ccccc3c2=O)cc1Cl | -6.0 | -13.5 | 15.3* | i | -3.0 | 24.3* | 8.6
CCCCc1ccc(NS(=O)(=O)c2cccs2)cc1 | -1.0 | -0.1 | 17.4* | i | 15.0 | 8.5* | 6.8
